# According to ChEMBL document CHEMBL1127570, “Synthesis and anticonvulsant properties of new benzylpyridazine derivatives” (J Med Chem, 1994):
# What was measured:
# Mus musculus [1] = experiment: Tested for NMDLA induced seizures and protection against full generalized tonic seizures was recorded; Percentage of protection at 150 mg/kg per os.; assay type: functional; conditions: for ED50: Mus musculus, po
# In short: (§1)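 Compounds given 30 min before N-methyl-D,L-aspartate 345 mg/kg sc in mice. Protection against full generalized tonic seizures recorded. Chi-square with Yates correction.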
# Mus musculus [2] = experiment: Ability to prevent the tonic extensor component induced by 106.25 mg/kg sc of pentylenetetrazole; assay type: functional; conditions: route subcutaneous
# Mus musculus [3] = species: Mus musculus; experiment: (§2) Anticonvulsant activity against bicuculline induced seizures in mice; assay type: functional
# In short: (§3)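 Mice given compound 30 min before bicuculline 0.81 mg/kg iv (procedure after Heyer). Protection against clonic seizures recorded. Groups of 10 mice per dose; chi-square with Yates correction.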
# Mus musculus [4] = experiment: Tested for the abolition of the hand leg tonic extensor component of the seizure induced by a 0.96 mg/kg sc injection of strychnine; assay type: functional; conditions: route subcutaneous
# In short: (§4)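 Mice tested 30 min after compound for abolition of the tonic extensor component from strychnine 0.96 mg/kg sc. Chi-square with Yates correction; ED50 by Litchfield–Wilcoxon.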
# Mus musculus [5] = experiment: Yohimbine induced seizures by administrating sc and the compound which do not exhibit at least one clonic seizure within 60 min was recorded; assay type: functional; conditions: 1 h
# In short: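 Mice, 10 per dose, dosed 30 min before yohimbine 45 mg/kg sc. Animals with no clonic seizure within 60 min were counted as protected. ED50 by Litchfield–Wilcoxon; chi-square with Yates correction.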
# Mus musculus [6] = experiment: Locomotor activity in maximal electroshock seizure+ indicates increase at 100 mg/kg; assay type: functional
# Mus musculus [7] = species: Mus musculus; experiment: Anticonvulsant activity in mice using the maximal electroshock seizure test.; assay type: functional
# In short: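 Oral dosing of mice 30 min before maximal electroshock via corneal electrodes. Protection is abolition of the hind limb tonic extensor component.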
# [8] = Central nervous system toxicity was performed by determining the median toxic dose in the rotarod test; assay type: organism-based; conditions: mouse, in vivo
# In short: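 Rotarod neurotoxicity in mice, oral dosing 30 min before assay. Failure to stay 3 min on a 3-cm wooden rod turning at 8 rpm counts as toxic.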
# [9] = Protective index is the ratio between TD50 and ED50 values; assay type: functional
# In short: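 Protective index is rotarod TD50 divided by ED50. Both come from oral dosing in mice 30 min before test and are calculated by Litchfield–Wilcoxon.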
# Mus musculus [10] = experiment: Locomotor activity in maximal electroshock seizure. - indicates decrease at 100 mg/kg; assay type: functional
# Mus musculus [11] = experiment: Anticonvulsant activity was measured using the maximal electroshock seizure test in mice. protection percentage at 100 mg/kg; assay type: functional; conditions: for % protection at 100 mg/kg: Mus musculus
# Mus musculus [12] = experiment: Tested for the abolition of the hand leg tonic extensor component of the seizure induced by a 0.96 mg/kg sc injection of strychnine;Percentage of protection at 100 mg/kg per os.; assay type: functional; in short: as §4
# Mus musculus [13] = experiment: Yohimbine induced seizures by administrating sc and the compound which do not exhibit at least one clonic seizure within 60 min was recorded; Percentage of protection at 150 mg/kg per os.; assay type: functional; conditions: route subcutaneous; for ED50: Mus musculus, sc, 1 h
# In short: (§5)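 Compound given 30 min before yohimbine 45 mg/kg sc in mice. Animals without at least one clonic seizure within 60 min count as protected. Chi-square with Yates correction.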
# Mus musculus [14] = experiment: (§6) Anticonvulsant activity against bicuculline induced seizures in mice; Percentage of protection at 100 mg/kg per os.; assay type: functional; in short: as §3
# Mus musculus [15] = experiment: Ability to prevent the tonic extensor component induced by 106.25 mg/kg sc of pentylenetetrazole; Percentage of protection at 100 mg/kg per os.; assay type: functional
# In short: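 Mice dosed orally 30 min before pentylenetetrazole 106.25 mg/kg sc. Protection is block of the tonic extensor component. Groups of 10 mice per dose; chi-square with Yates correction; ED50 by Litchfield–Wilcoxon.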
# Mus musculus [16] = experiment: Tested for the abolition of the hand leg tonic extensor component of the seizure induced by a 0.96 mg/kg sc injection of strychnine; Percentage of protection at 100 mg/kg per os.; assay type: functional
# In short: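 Oral dose of 100 mg/kg in mice, 10 per dose, given 30 min before strychnine 0.96 mg/kg sc. Protection means abolition of the hind leg tonic extensor component, given as percentage of animals protected. Chi-square with Yates correction.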
# Mus musculus [17] = experiment: yohimbine induced seizures by administrating sc and the compound which do not exhibit at least one clonic seizure within 60 min was recorded; Percentage of protection at 100 mg/kg per os.; assay type: functional; conditions: 1 h, route subcutaneous; in short: as §5
# Mus musculus [18] = experiment: as §6; assay type: functional; remark: listed apart in the source
# In short: (§7)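 Mice, 10 per dose. Test drug given 30 min before bicuculline 0.81 mg/kg iv; protection against clonic seizures recorded. Line 2: single oral dose of 100 mg/kg, given as percentage of animals protected. ED50 by Litchfield–Wilcoxon; chi-square with Yates correction.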
# Mus musculus [19] = experiment: Tested for NMDLA induced seizures and protection against full generalized tonic seizures was recorded; Percentage of protection at 30 mg/kg per os.; conditions: po
# Mus musculus [20] = species: Mus musculus; experiment: as §2; assay type: functional; in short: as §7; remark: listed apart in the source
# Mus musculus [21] = species: Mus musculus; experiment: Tested for NMDLA induced seizures and protection against full generalized tonic seizures was recorded; assay type: functional
# In short: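 NMDLA (N-methyl-D,L-aspartate) 345 mg/kg sc injected 30 min after test drug in mice, 10 per dose; protection against full generalized tonic seizures recorded. ED50 by Litchfield–Wilcoxon; chi-square with Yates correction.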
# Mus musculus [22] = experiment: Tested for NMDLA induced seizures and protection against full generalized tonic seizures was recorded; Percentage of protection at 100 mg/kg per os.; assay type: functional; conditions: po; in short: as §1
SMILES,Locomotor activity (Mus musculus [6]) [%],ED50 (Mus musculus [7]) [mg/kg],TD50 [8] [mg/kg],PI [9],Locomotor activity (Mus musculus [10]) [%],also measured
Cc1nn2c(N)nnc2cc1Cc1c(Cl)cccc1Cl,16,9.2,410,44.5,,ED50 (Mus musculus [1]): 14 mg/kg; ED50 (Mus musculus [2]): 76 mg/kg; ED50 (Mus musculus [3]): 93 mg/kg; ED50 (Mus musculus [4]): 34.5 mg/kg; ED50 (Mus musculus [5]): 76 mg/kg
Cc1nn2c(N)nnc2cc1Cc1ccc(F)cc1,,43,,,-15,
Cc1nnc(NNC(=O)C(C)C)cc1Cc1ccccc1Cl,,,,,-57,% protection at 100 mg/kg (Mus musculus [11]): 17%
O=C1NC(=O)C(c2ccccc2)(c2ccccc2)N1 [PHENYTOIN],,4,30.5,7.6,-16,percent protection (Mus musculus [1]): 0%; percent protection (Mus musculus [12]): 0%; ED50 (Mus musculus [13]): 10 mg/kg; percent protection (Mus musculus [14]): 0%; percent protection (Mus musculus [15]): 0%
Cc1nnc(NC(N)=O)cc1Cc1ccccc1,,10.2,140,13.7,-5,ED50 (Mus musculus [1]): 12.5 mg/kg; ED50 (Mus musculus [3]): 111 mg/kg; ED50 (Mus musculus [4]): 28 mg/kg; ED50 (Mus musculus [13]): 10 mg/kg; pct protection (Mus musculus [15]): 20%
Cc1nnc(NNC(=O)Nc2ccccc2)cc1Cc1ccccc1,,,,,,percent protection (Mus musculus [11]): 0%
Cc1nn2c(N)nnc2cc1Cc1ccccc1Cl,,17.4,,,-7,
Cc1ccc(Cc2cc3nnc(N)n3nc2C)cc1,,22.5,,,-8,
Cc1nnc(NNC(=O)c2ccccc2)cc1Cc1ccccc1,,,,,-62,% protection at 100 mg/kg (Mus musculus [11]): 17%
CCCC(CCC)C(=O)[O-].[Na+] [VALPROATE SODIUM],,112,208,1.9,-5,percent protection (Mus musculus [1]): 0%; percent protection (Mus musculus [16]): 0%; ED50 (Mus musculus [13]): 10 mg/kg; pct protection (Mus musculus [15]): 20%
Cc1nn2c(N)nnc2cc1Cc1ccccc1,11,22,> 800,36.4,,ED50 (Mus musculus [1]): 14 mg/kg; ED50 (Mus musculus [3]): 94 mg/kg; ED50 (Mus musculus [4]): 35 mg/kg; ED50 (Mus musculus [13]): 20 mg/kg; pct protection (Mus musculus [15]): 20%
Cc1nnc(NNC(=O)C(C)C)cc1Cc1ccccc1,,,,,-67,percent protection (Mus musculus [11]): 0%
NC(=O)N1c2ccccc2C=Cc2ccccc21 [CARBAMAZEPINE],7,5.5,40,7.3,,ED50 (Mus musculus [1]): 20 mg/kg; ED50 (Mus musculus [2]): 17.5 mg/kg; ED50 (Mus musculus [17]): 10 mg/kg; percent protection (Mus musculus [18]): 0%; ED50 (Mus musculus [4]): 8.5 mg/kg
Cc1nn2cc(-c3ccccc3)nc2cc1Cc1ccccc1,12,105,,,,
Cc1nnc(NNC(=O)N(c2ccccc2)c2ccccc2)cc1Cc1ccccc1,9,,,,,% protection at 100 mg/kg (Mus musculus [11]): 15%
CN1C(=O)CN=C(c2ccccc2)c2cc(Cl)ccc21 [DIAZEPAM],,4,2.8,0.7,,ED50 (Mus musculus [19]): 30 mg/kg; ED50 (Mus musculus [2]): 0.5 mg/kg; ED50 (Mus musculus [4]): 1.1 mg/kg; ED50 (Mus musculus [5]): 2.3 mg/kg; ED50 (Mus musculus [20]): 0.39 mg/kg
Cc1nn2c(C)nnc2cc1Cc1ccccc1Cl,,30.5,,,-1,
Cc1nn2cnnc2cc1Cc1ccccc1Cl,5,6,,,,
Cc1nn2c(-c3ccccc3)nnc2cc1Cc1ccccc1,2,108,,,,
Cc1nn2c(C)nnc2cc1Cc1ccccc1,47,26,,,,
CCC1(c2ccccc2)C(=O)NC(=O)NC1=O [PHENOBARBITAL],33,4.6,33,7.2,,ED50 (Mus musculus [21]): 30 mg/kg; ED50 (Mus musculus [2]): 15 mg/kg; percent protection (Mus musculus [16]): 0%; ED50 (Mus musculus [5]): 17 mg/kg; ED50 (Mus musculus [20]): 20 mg/kg
Cc1nnc(NNC(=O)Nc2ccccc2)cc1Cc1ccccc1Cl,,,,,-3,% protection at 100 mg/kg (Mus musculus [11]): 33%
Cc1nn2cnnc2cc1Cc1ccccc1,8,9.5,170,17.9,,ED50 (Mus musculus [1]): 25 mg/kg; ED50 (Mus musculus [3]): 63 mg/kg; ED50 (Mus musculus [4]): 85 mg/kg; percent protection (Mus musculus [13]): 0%; pct protection (Mus musculus [15]): 20%
Cc1nn2cnnc2cc1Cc1c(Cl)cccc1Cl,13,6.2,88,14.2,,pct protection (Mus musculus [22]): 12.5%; ED50 (Mus musculus [2]): 70 mg/kg; ED50 (Mus musculus [3]): 125 mg/kg; ED50 (Mus musculus [4]): 39.5 mg/kg; ED50 (Mus musculus [5]): 150 mg/kg
Cc1nn2c(NC(=O)c3ccccc3)nnc2cc1Cc1ccccc1,7,35,,,,
